Results published in ChEMBL document CHEMBL1124174, “Substituted benzamides. 1. Potential nondopaminergic antagonists of chemotherapy-induced nausea and emesis” (J Med Chem, 1988).
Values joined by “and” are separate entries in the source; they are usually repeats but may differ in a detail not shown here. Identical values can stand only once.

How the values were obtained:
[1] = target: D(2) dopamine receptor (Canis lupus familiaris) (UniProt Q9GJU1); test: In vivo antagonism activity against dopamine D2 receptor was measured as emesis in dog when administered subcutaneously; format: functional, organism-based
Canis familiaris [2] = test: In vivo antagonism of cisplatin-induced emesis in dog measured as percentage protection for twice the dose of 0.3 mg/kg in 2 dogs; format: functional, Canis lupus familiaris
Outline: (§1)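 Nonfasted mature male or female beagles were dosed sc twice, 30 min before and 120 min after cisplatin (3 mg/kg iv; 3 mg/mL in warm 0.9% saline, used immediately). Emesis was observed up to 5 h; events within 2 min counted as one episode. Results were given as mean emetic episodes and % protection versus a dynamic control (historical and concurrent saline means pooled). t test versus saline.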

D(2) dopamine receptor = D(2) dopamine receptor (Rattus norvegicus, UniProt P61169); test: In vitro antagonistic activity against Dopamine receptor D2 was evaluated for the inhibition of [3H]spiperone binding
Outline: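 Rat striatal membranes were prepared by differential centrifugation in 50 mM Tris pH 7.4 at 4 °C. Membrane protein (10 mg) was incubated 15 min at 37 °C with 0.1 nM [3H]spiperone and varying competitor concentrations. Buffer: 50 mM Tris HCl pH 7.5, 0.1% ascorbic acid, pargyline, 120 mM NaCl, 5 mM KCl, 2 mM CaCl2, 1 mM MgCl2. (+)-Butaclamol defined nonspecific binding. Bound ligand was collected by filtration and scintillation counted. IC50 by log-logit regression.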

[3] = target: D(2) dopamine receptor (Rattus norvegicus) (UniProt P61169); test: In vivo antagonism activity against D2 receptor was measured as stereotypy in rat when administered subcutaneously; format: functional, organism-based
Outline: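 Male Long Evans rats (275 g) were dosed sc in dilute aqueous HCl (pH 4.5-5.5) 30 min before apomorphine (1 mg/kg sc).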

[4] = target: D(2) dopamine receptor (Rattus norvegicus) (UniProt P61169); test: In vivo antagonistic activity against dopamine D2 receptor was measured as catalepsy in rat when administered subcutaneously; format: functional, organism-based
Outline: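 Male Long Evans rats (275 g) received graded sc doses in dilute aqueous HCl (pH 4.5-5.5). They were observed 180 min for catalepsy, scored when the animal stayed stationary ≥15 s on a four-cork template.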

Mustela putorius furo [5] = test: In vivo antagonism of cisplatin-induced emesis in ferret measured as emetic episodes, twice the dose of 1 mg/kg and in 3 ferrets; format: functional
Outline: (§2)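 Nonfasted castrated male Fitch ferrets (1–1.5 kg) had jugular catheters implanted ≥48 h earlier under anesthesia. Compounds or saline were given iv twice, 5 min before and 90 min after cisplatin (12 mg/kg iv; 12 mg/mL in warm 0.9% saline). Emesis was observed up to 4 h; events within 1 min counted as one episode. Results were given as mean emetic episodes and % protection versus a pooled historical/concurrent control. t test versus saline.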

Mustela putorius furo [6] = test: In vivo antagonism of cisplatin-induced emesis in ferret measured as percentage protection for twice the dose of 1 mg/kg and in 3 ferrets; format: functional; outline: as §2
Canis familiaris [7] = test: In vivo antagonism of cisplatin-induced emesis in dog measured as emetic episodes, twice the dose of 0.3 mg/kg in 2 dogs; format: functional, Canis lupus familiaris; outline: as §1
Mustela putorius furo [8] = test: In vivo antagonism of cisplatin-induced emesis in ferret measured as percentage protection for twice the dose of 3 mg/kg and in 3 ferrets; format: functional; outline: as §2
Mustela putorius furo [9] = test: In vivo antagonism of cisplatin-induced emesis in ferret measured as emetic episodes, twice the dose of 3 mg/kg and in 3 ferrets; format: functional; outline: as §2
Canis familiaris [10] = test: In vivo antagonism of cisplatin-induced emesis in dog measured as percentage protection for twice the dose of 1 mg/kg in 2 dogs; format: functional, Canis lupus familiaris; outline: as §1
Canis familiaris [11] = test: In vivo antagonism of cisplatin-induced emesis in dog measured as emetic episodes, twice the dose of 1 mg/kg in 2 dogs; format: functional, Canis lupus familiaris; outline: as §1

Sequence of D(2) dopamine receptor (Rattus norvegicus) (P61169 whole entry): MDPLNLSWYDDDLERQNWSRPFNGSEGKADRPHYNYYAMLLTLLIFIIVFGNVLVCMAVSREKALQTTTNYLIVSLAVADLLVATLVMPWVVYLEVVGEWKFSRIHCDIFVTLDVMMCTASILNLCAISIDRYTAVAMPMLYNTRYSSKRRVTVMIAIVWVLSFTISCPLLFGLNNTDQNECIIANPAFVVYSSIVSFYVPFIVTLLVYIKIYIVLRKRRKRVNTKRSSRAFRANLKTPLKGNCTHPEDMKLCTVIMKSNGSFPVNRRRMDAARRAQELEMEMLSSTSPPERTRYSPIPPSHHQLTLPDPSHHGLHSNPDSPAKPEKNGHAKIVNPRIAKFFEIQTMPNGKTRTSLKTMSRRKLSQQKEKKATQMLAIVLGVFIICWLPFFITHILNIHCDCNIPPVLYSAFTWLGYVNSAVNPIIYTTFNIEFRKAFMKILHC
Sequence of D(2) dopamine receptor (P61169 whole entry): as above
Sequence of D(2) dopamine receptor (Canis lupus familiaris) (Q9GJU1 whole entry): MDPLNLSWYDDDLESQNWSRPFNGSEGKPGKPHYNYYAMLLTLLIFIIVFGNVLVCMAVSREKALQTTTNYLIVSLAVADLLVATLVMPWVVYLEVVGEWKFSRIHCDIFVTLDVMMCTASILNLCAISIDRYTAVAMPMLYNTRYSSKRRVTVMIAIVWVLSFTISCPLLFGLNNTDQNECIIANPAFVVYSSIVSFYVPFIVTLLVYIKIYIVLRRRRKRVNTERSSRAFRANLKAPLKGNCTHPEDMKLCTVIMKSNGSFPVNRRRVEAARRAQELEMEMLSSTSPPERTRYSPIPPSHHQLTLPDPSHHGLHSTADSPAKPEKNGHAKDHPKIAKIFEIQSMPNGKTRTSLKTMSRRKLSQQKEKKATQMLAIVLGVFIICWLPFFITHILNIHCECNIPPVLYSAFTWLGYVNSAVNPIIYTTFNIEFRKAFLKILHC

Row | SMILES | ED50 [1] | Protection (Canis familiaris [2]) | IC50 (D(2) dopamine receptor) | ED50 [3] | ED50 [4] | Emetic episodes (Mustela putorius furo [5]) | Protection (Mustela putorius furo [6]) | Emetic episodes (Canis familiaris [7]) | Protection (Mustela putorius furo [8]) | Emetic episodes (Mustela putorius furo [9]) | Protection (Canis familiaris [10]) | Emetic episodes (Canis familiaris [11]) | Protection (Canis familiaris [2]; 0.3 mg/kg) | Emetic episodes (Mustela putorius furo [5]; 1 mg/kg) | Protection (Mustela putorius furo [8]; 3 mg/kg) | Emetic episodes (Mustela putorius furo [9]; 3 mg/kg) | Protection (Mustela putorius furo [6]; 1 mg/kg) | Emetic episodes (Canis familiaris [7]; 0.3 mg/kg) | Protection (Mustela putorius furo [5])
1 | CCCC(=O)COc1cc(N)c(Cl)cc1C(=O)NCCN(CC)CC | > 3 mg/kg | 84% | > 1 µM | > 40 mg/kg | > 40 mg/kg | 0.7 | 90% | 2 | – | – | – | – | – | – | – | – | – | – | –
2 | CCN(CC)CCNC(=O)c1cc(Cl)c(N)cc1OCc1ccccn1 | > 3 mg/kg | – | > 1 µM | > 40 mg/kg | > 40 mg/kg | 2.3 | 67% | – | 86% | 1 | – | – | – | – | – | – | – | – | –
3 | CCC(Oc1cc(N)c(Cl)cc1C(=O)NCCN(CC)CC)C(C)=O (configuration not stated) | > 3 mg/kg | – | > 1 µM | > 40 mg/kg | > 40 mg/kg | 2.3 | 68% | 3 | – | – | 96% | 0.5 | – | – | – | – | – | – | –
4 | CCN(CC)CCNC(=O)c1cc(Cl)c(N)cc1OC(C)C(C)O (stereo in doubt; 8g,h) | – | – | > 1 µM | – | – | – | – | – | – | – | – | – | 96% | 1.7 | 80% | 1.3 | 75% | 0.5 | –
5 | CCN(CC)CCNC(=O)c1cc(Cl)c(N)cc1OCC(C)(C)O | > 3 mg/kg | – | > 1 µM | > 40 mg/kg | > 40 mg/kg | 3 | – | – | – | 1.3 | – | – | – | – | – | – | 84% and 57% | – | –
6 | CCN(CC)CCNC(=O)c1cc(Cl)c(N)cc1OCCC(C)O (configuration not stated) | > 3 mg/kg | 32% | > 1 µM | > 40 mg/kg | > 40 mg/kg | 2 | 73% | 8 | – | – | – | – | – | – | – | – | – | – | –
7 | CCN(CC)CCNC(=O)c1cc(Cl)c(N)cc1OCCO | > 3 mg/kg | – | > 1 µM | > 40 mg/kg | > 40 mg/kg | – | – | – | 68% | 2.3 | 76% | 3 | – | – | – | – | – | – | –
8 | CCN(CC)CCNC(=O)c1cc(Cl)c(N)cc1OCC(=O)C(C)C | > 3 mg/kg | 44% | > 1 µM | > 40 mg/kg | > 40 mg/kg | 4 | 44% | 3 | – | – | – | – | – | – | – | – | – | – | –
9 | CCC(=O)C(C)Oc1cc(N)c(Cl)cc1C(=O)NCCN(CC)CC (configuration not stated) | > 3 mg/kg | 84% | > 1 µM | > 40 mg/kg | > 40 mg/kg | 1.3 | 82% | 2 | – | – | – | – | – | – | – | – | – | – | –
10 | CCN(CC)CCNC(=O)c1cc(Cl)c(N)cc1OCC1=NCCN1 | > 3 mg/kg | – | > 1 µM | > 40 mg/kg | > 40 mg/kg | – | – | – | 86% | 1 | 88% | 1.5 | – | – | – | – | – | – | –
11 | CCN(CC)CCNC(=O)c1cc(Cl)c(N)cc1OCC(C)O (configuration not stated) | > 3 mg/kg | 68% | > 1 µM | > 40 mg/kg | > 40 mg/kg | 4.5 | 36% | 3 | 86% | 1 | 100% | 0 | – | – | – | – | – | – | –
12 | CCN(CC)CCN1CCOc2cc(N)c(Cl)cc2C1=O | > 3 mg/kg | – | > 1 µM | > 40 mg/kg | > 40 mg/kg | 6 | 14% | – | – | – | – | – | – | – | – | – | – | – | –
13 | CCN(CC)CCNC(=O)c1cc(Cl)c(N)cc1OCCOCCOC | > 3 mg/kg | – | > 1 µM | > 40 mg/kg | > 40 mg/kg | 4.3 | 39% | – | 76% | 1.7 | – | – | – | – | – | – | – | – | –
14 | CCN(CC)CCNC(=O)c1cc(Cl)c(N)cc1OC(C)/C(C)=N/O (configuration not stated) | > 3 mg/kg | – | > 1 µM | > 40 mg/kg | > 40 mg/kg | 4.3 | 44% | – | – | – | – | – | – | – | – | – | – | – | –
15 | C/C=C/COc1cc(N)c(Cl)cc1C(=O)NCCN(CC)CC | > 3 mg/kg | – | > 1 µM | > 40 mg/kg | > 40 mg/kg | – | – | – | 90% | 0.7 | 80% | 2.5 | – | – | – | – | – | – | –
16 | CCN(CC)CCNC(=O)c1cc(Cl)c(N)cc1OC1CCCC[C@H]1O (some centres not stated) | – | 64% | > 1 µM | > 40 mg/kg | > 40 mg/kg | – | – | 4.5 | 64% | 2.7 | 100% | 0 | – | – | – | – | – | – | –
17 | CCN(CC)CCNC(=O)c1cc(Cl)c(N)cc1OC/C(C)=N/O | > 3 mg/kg | – | > 1 µM | > 40 mg/kg | > 40 mg/kg | – | – | – | 100% | 0 | 79% | 2.5 | – | – | – | – | – | – | –
18 | CCN(CC)CCNC(=O)c1cc(Cl)c(N)cc1OC1CCCC1=O (configuration not stated) | > 3 mg/kg | – | > 1 µM | > 40 mg/kg | > 40 mg/kg | 5.7 | 21% | – | – | – | 87% | – | – | – | – | – | – | – | –
19 | C=CCC(Oc1cc(N)c(Cl)cc1C(=O)NCCN(CC)CC)C(C)=O (configuration not stated) | > 3 mg/kg | – | > 1 µM | > 40 mg/kg | > 40 mg/kg | 1.7 | – | – | 68% | 2.3 | 52% | 6 | – | – | – | – | – | – | 76%
20 | CCN(CC)CCNC(=O)c1cc(Cl)c(N)cc1OC1CCCC[C@@H]1O (some centres not stated) | > 3 mg/kg | – | > 1 µM | > 40 mg/kg | > 40 mg/kg | – | – | – | 60% | 3 | 66% | 4 | – | – | – | – | – | – | –
21 | CCN(CC)CCNC(=O)c1cc(Cl)c(N)cc1OCC(O)Cc1ccccc1 (configuration not stated) | > 3 mg/kg | – | > 1 µM | > 40 mg/kg | > 40 mg/kg | 3.3 | 54% | – | – | – | – | – | – | – | – | – | – | – | –
